Results taken from ChEMBL document CHEMBL4402525, “Potential Tools for Eradicating HIV Reservoirs in the Brain: Development of Trojan Horse Prodrugs for the Inhibition of P-Glycoprotein with Anti-HIV-1 Activity” (J Med Chem, 2020).
Calls of active or inactive are those of the source. No cut-off for these calls is given here.

How the values were obtained:
[1] = tested on: Human immunodeficiency virus 1; experiment: Antiviral activity against HIV1 LAI infected in human 12D7 cells overexpressing p-gp assessed as reduction in P24 level at 0.08 to 1.25 uM incubated for 3 days followed by replacement of fresh medium containing compound and measured after 3 days by ELISA; format: functional, organism-based; details: M:B_Lai
How it was run: (§1)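 12D7 CD4+ T cells in log phase, resuspended at 1 million/mL, infected 4 h with 500 TCID50 HIV-1 LAI, washed three times, plated at 75 000 cells/mL; compound added at 0.05% DMSO in RPMI 1640 with 10% FBS, L-glutamine and penicillin/streptomycin; medium with same compound level renewed day 3; day-6 supernatant p24 (gag) quantified by ELISA; duplicate runs.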

[2] = Stability of compound in PBS after 3 days by UPLC-MS analysis; format: physicochemical; details: read-out: Stability
[3] = Produrg conversion in pH 7.4 PBS/30% methanol assessed as GSH-mediated abacavir formation by measuring half life at 4 uM in presence of 10 mM GSH by UPLC-MS analysis; format: ADME; details: pH 7.4, 4 µM
How it was run: (§2)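 Heterodimer at 4 μM was incubated at 37 °C with 250 mM DTT or 10 mM GSH. The solvent was degassed 30% methanol/PBS (pH ~ 7.4) containing 5 μM quinine as internal standard. Reductant-triggered release of the monomeric drugs was followed over time and given as t1/2.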

[4] = Stability of compound in RPMI medium at 100 uM after 3 days by UPLC-MS analysis; format: physicochemical; details: read-out: Stability
How it was run: (§3)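 Heterodimer at 100 μM was held at 37 °C in 12D7 cell medium with 1% DMSO. The medium was RPMI 1640 with penicillin/streptomycin, 5 mM L-glutamine and 10% FBS. Every 24 h an aliquot was quenched 1:1 with ice-cold acetonitrile containing 1.0 mM 4-methoxybenzyl alcohol, then centrifuged. Supernatant was run on C8 RP-HPLC (0.05% TFA, 15–75% acetonitrile over 30 min, UV 254 nm), in duplicate.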

[5] = Produrg conversion in pH 7.4 PBS/30% methanol assessed as GSH-mediated darunavir formation by measuring half life at 4 uM in presence of 10 mM GSH by UPLC-MS analysis; format: ADME; details: pH 7.4, 4 µM; how it was run: as §2
[6] = Produrg conversion in pH 7.4 PBS/30% methanol assessed as DTT-mediated abacavir formation by measuring half life at 4 uM in presence of 250 mM DTT by UPLC-MS analysis; format: ADME; details: buffer, pH 7.4, 4 µM; how it was run: as §2
[7] = Produrg conversion in pH 7.4 PBS/30% methanol assessed as DTT-mediated darunavir formation by measuring half life at 4 uM in presence of 250 mM DTT by UPLC-MS analysis; format: ADME; details: buffer, pH 7.4, 4 µM; how it was run: as §2
P-gp (ABCB1) [8] = molecular target: T1, P-gp (ABCB1) (Homo sapiens, UniProt P08183); experiment: Inhibition of P-gp in human 12D7-MDR cells up to 500 uM using calcein-AM as substrate after 30 mins by flow cytometric analysis relative to control; details: probe calcein-AM
T1 sequence (P08183 whole entry): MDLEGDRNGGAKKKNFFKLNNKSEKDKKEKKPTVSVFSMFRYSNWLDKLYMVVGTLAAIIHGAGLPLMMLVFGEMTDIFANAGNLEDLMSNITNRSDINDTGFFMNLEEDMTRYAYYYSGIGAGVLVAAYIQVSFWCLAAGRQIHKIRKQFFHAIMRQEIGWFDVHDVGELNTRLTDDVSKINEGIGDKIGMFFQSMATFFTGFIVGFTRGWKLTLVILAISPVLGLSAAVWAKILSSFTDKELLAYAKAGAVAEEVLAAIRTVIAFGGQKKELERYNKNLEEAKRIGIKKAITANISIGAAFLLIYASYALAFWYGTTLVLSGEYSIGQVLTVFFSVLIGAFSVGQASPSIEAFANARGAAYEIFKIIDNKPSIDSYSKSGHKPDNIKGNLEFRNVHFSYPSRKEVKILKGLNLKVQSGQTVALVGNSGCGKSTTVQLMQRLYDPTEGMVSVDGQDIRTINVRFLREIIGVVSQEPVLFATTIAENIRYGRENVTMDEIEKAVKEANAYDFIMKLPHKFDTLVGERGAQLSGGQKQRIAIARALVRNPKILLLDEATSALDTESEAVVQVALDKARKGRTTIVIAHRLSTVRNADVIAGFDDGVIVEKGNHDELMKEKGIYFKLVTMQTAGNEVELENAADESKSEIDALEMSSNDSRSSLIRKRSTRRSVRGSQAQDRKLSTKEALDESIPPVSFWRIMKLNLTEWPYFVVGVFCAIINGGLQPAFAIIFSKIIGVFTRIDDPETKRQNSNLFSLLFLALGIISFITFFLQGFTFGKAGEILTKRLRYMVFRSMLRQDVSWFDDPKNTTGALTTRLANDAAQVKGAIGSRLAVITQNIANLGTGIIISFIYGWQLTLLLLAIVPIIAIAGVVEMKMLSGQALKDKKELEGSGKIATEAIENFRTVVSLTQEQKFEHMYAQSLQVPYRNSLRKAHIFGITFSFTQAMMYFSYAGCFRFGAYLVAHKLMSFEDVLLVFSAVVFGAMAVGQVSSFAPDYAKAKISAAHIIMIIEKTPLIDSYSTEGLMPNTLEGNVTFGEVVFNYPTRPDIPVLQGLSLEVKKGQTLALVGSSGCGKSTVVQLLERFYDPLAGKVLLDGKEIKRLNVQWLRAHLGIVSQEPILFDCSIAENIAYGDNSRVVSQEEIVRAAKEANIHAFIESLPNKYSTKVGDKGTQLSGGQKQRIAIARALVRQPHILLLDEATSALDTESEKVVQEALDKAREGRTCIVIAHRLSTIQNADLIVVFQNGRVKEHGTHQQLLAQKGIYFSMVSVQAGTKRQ

P-gp (ABCB1) [9] = molecular target: T1, P-gp (ABCB1); experiment: Inhibition of P-gp in human 12D7-MDR cells up to 500 uM using NBD-Aba as substrate after 30 mins by flow cytometric analysis relative to control; details: probe NBD-Aba
[10] = tested on: Human immunodeficiency virus 1; experiment: Antiviral activity against HIV1 LAI infected in human 12D7 cells overexpressing p-gp assessed as reduction in P24 level at 1:1 ratio of test compound to abacavir incubated for 3 days followed by followed by replacement of fresh medium containing compound and measured after 3 days by ELISA; format: functional, organism-based; details: M:B_Lai; how it was run: as §1
[11] = Produrg conversion in pH 7.4 PBS/30% methanol assessed as DTT-mediated nelfinavir formation by measuring half life at 4 uM in presence of 250 mM DTT by UPLC-MS analysis; format: ADME; details: buffer, pH 7.4, 4 µM; how it was run: as §2
[12] = Stability of compound in PBS after 1 week by UPLC-MS analysis; format: physicochemical; details: read-out: Stability
[13] = Produrg conversion in pH 7.4 PBS/30% methanol assessed as GSH-mediated nelfinavir formation by measuring half life at 4 uM in presence of 10 mM GSH by UPLC-MS analysis; format: ADME; details: pH 7.4, 4 µM; how it was run: as §2
[14] = Stability of compound in RPMI medium at 100 uM after 1 week by UPLC-MS analysis; format: physicochemical; details: read-out: Stability; how it was run: as §3

| SMILES | Activity [1] | t1/2 [3] [h] | t1/2 [6] [h] | Activity [10] | other results |
| --- | --- | --- | --- | --- | --- |
| CC(C)CN(C[C@@H](OC(=O)CCCSSCCCC(=O)OC[C@@H]1C=C[C@H](n2cnc3c(NC4CC4)nc(N)nc32)C1)[C@H](Cc1ccccc1)NC(=O)O[C@H]1CO[C@H]2OCC[C@H]21)S(=O)(=O)c1ccc(N)cc1 | Active | 21.6 | 34.5 |  | remaining at 72 h [2]: > 95%; remaining at 72 h, 100 µM [4]: > 95%; t1/2 [5]: 36.3 h; t1/2 [7]: 21.3 h |
| Nc1nc(NC2CC2)c2ncn([C@H]3C=C[C@@H](CO)C3)c2n1 [ABACAVIR] | Active |  |  |  | inhibition at 0.5 h (P-gp (ABCB1) [8]): < 10%; inhibition at 0.5 h (P-gp (ABCB1) [9]): < 10% |
| CC(C)CN(C[C@@H](O)[C@H](Cc1ccccc1)NC(=O)O[C@H]1CO[C@H]2OCC[C@H]21)S(=O)(=O)c1ccc(N)cc1 | Active |  |  | Active |  |
| Cc1c(OC(=O)CCCSSCCCC(=O)OC[C@@H]2C=C[C@H](n3cnc4c(NC5CC5)nc(N)nc43)C2)cccc1C(=O)N[C@@H](CSc1ccccc1)[C@H](O)CN1C[C@H]2CCCC[C@H]2C[C@H]1C(=O)NC(C)(C)C | Active | 29.4 | 31.8 |  | t1/2 [11]: 1.2 h; remaining at 168 h [12]: > 95%; t1/2 [13]: 10.3 h; remaining at 168 h, 100 µM [14]: > 95% |
| Cc1c(O)cccc1C(=O)N[C@@H](CSc1ccccc1)[C@H](O)CN1C[C@H]2CCCC[C@H]2C[C@H]1C(=O)NC(C)(C)C | Active |  |  | Active |  |
